Reference: ChEMBL document CHEMBL2150943, “SAR and LC/MS studies of β-lactamic inhibitors of human fatty acid amide hydrolase (hFAAH): evidence of a nonhydrolytic process” (J Med Chem, 2011)
“And” between values parts separate entries of the source, which are not always exact repeats. Equal values may be shown once. The source made the active and inactive calls. No cut-off for these calls is given here.

Key:
[1] = molecular target: T1, Fatty-acid amide hydrolase 1 (Mus musculus) (UniProt O08914); assay: Activity of mouse liver homogenate FAAH assessed as compound hydrolysis at 10^-5 M after 90 mins by HPLC/MS analysis in presence of URB-597; type: tissue-based
T1 sequence (whole entry): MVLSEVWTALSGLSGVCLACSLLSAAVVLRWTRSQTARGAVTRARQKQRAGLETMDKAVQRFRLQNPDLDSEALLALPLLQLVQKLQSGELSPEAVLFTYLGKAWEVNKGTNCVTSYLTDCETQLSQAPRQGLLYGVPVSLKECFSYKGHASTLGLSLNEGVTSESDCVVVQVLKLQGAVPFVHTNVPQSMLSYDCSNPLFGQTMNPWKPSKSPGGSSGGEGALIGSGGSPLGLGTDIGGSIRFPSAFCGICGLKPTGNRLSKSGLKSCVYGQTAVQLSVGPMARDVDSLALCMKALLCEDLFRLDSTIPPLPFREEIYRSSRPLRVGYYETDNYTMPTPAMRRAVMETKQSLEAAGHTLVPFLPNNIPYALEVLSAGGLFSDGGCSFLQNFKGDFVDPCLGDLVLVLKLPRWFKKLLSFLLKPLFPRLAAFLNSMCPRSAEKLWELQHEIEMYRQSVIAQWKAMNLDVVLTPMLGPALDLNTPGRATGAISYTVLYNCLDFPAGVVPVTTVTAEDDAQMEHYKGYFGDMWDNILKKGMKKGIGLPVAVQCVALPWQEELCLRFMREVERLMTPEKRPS
Method in brief: (§1)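 Mouse liver homogenate (800g supernatant from Tris pH 7.4; 22.5 μg/tube) incubated with compound in TE buffer (10 mM Tris-HCl, 1 mM EDTA, 0.1% BSA, pH 7.4), 37 °C, 90 min, with or without preincubation with FAAH inhibitor (5.10^-5 M). Parent and ring-opened product measured by HPLC/MS as AUC ratio to internal standard, normalized to heat-inactivated homogenate. Three independent experiments in duplicate.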

[2] = molecular target: T2, Fatty-acid amide hydrolase 1 (Homo sapiens) (UniProt O00519); assay: Activity of human recombinant FAAH assessed as compound hydrolysis at 10^-5 M after 90 mins by HPLC/MS analysis in presence of URB-597
T2 sequence (whole entry): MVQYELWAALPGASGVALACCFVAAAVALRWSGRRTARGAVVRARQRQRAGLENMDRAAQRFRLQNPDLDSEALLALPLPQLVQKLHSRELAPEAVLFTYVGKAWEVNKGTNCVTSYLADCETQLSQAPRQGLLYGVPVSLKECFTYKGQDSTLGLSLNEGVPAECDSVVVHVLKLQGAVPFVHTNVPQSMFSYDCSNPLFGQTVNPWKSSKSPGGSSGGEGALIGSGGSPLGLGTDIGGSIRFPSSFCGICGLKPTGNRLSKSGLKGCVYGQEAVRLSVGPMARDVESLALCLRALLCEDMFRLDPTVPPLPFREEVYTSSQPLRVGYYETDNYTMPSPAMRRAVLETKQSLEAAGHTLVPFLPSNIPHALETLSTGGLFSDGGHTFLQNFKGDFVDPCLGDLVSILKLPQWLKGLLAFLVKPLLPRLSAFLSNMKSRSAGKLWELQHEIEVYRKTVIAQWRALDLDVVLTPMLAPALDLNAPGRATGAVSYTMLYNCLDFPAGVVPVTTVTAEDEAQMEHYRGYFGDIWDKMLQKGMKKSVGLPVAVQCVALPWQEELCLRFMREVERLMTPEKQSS
Method in brief: (§2)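 Recombinant human FAAH (90 μg/tube), made in-house, incubated with compound in TE buffer (10 mM Tris-HCl, 1 mM EDTA, 0.1% w/v BSA, pH 7.4) at 37 °C for 90 min, with or without preincubation with FAAH inhibitor at 5.10^-5 M. Proteins precipitated by centrifugation and supernatant concentrated. Parent [M+H]+ quantified by HPLC/MS as AUC ratio to internal standard, normalized to boiled-enzyme blank. Three independent experiments in duplicate.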

[3] = molecular target: T1, Fatty-acid amide hydrolase 1 (Mus musculus); assay: Activity of mouse liver homogenate FAAH assessed as compound hydrolysis at 10^-5 M after 90 mins by HPLC/MS analysis in presence of PF-750; type: tissue-based; method in brief: as §1
[4] = molecular target: T3, Fatty-acid amide hydrolase 1 (Homo sapiens, UniProt O00519); assay: Irreversible inhibition of human recombinant FAAH assessed as hydrolysis of [3H]-AEA after 10 mins by liquid scintillation counting
T3 sequence (O00519 whole entry): T2 sequence (whole entry)

[5] = Metabolic stability of the compound in mouse liver homogenate assessed as compound hydrolysis at 10^-5 M after 90 mins by HPLC/MS analysis; type: ADME, tissue-based; details: read-out: Drug metabolism
Method in brief: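 Mouse liver homogenised in Tris buffer pH 7.4 and spun at 800g for 15 min; supernatant used (22.5 μg/tube). Compound incubated in TE buffer (10 mM Tris-HCl, 1 mM EDTA, 0.1% BSA, pH 7.4) for 90 min at 37 °C. Proteins removed and supernatant concentrated. HPLC/MS followed the parent [M+H]+ AUC against an internal standard, normalised to boiled homogenate. Mean ± SEM, 3 experiments in duplicate.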

[6] = molecular target: T2, Fatty-acid amide hydrolase 1 (Homo sapiens); assay: Activity of human recombinant FAAH assessed as compound hydrolysis at 10^-5 M after 90 mins by HPLC/MS analysis; method in brief: as §2
[7] = molecular target: T2, Fatty-acid amide hydrolase 1 (Homo sapiens); assay: Activity of human recombinant FAAH assessed as compound hydrolysis at 10^-5 M after 90 mins by HPLC/MS analysis in presence of PF-750; method in brief: as §2
[8] = molecular target: T3, Fatty-acid amide hydrolase 1; assay: Reversible inhibition of human recombinant FAAH assessed as hydrolysis of [3H]-AEA after 10 mins by liquid scintillation counting
Method in brief: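 In-house recombinant human FAAH (6 μg) in 10 mM Tris-HCl, 1 mM EDTA, 0.1% (w/v) BSA, pH 7.4. Compound in DMSO, or DMSO alone, with [3H]-AEA (2 μM final, 50,000 dpm) for 10 min at 37 °C. Stopped on ice with chloroform/methanol (1:1). Aqueous phase counted for [3H]-ethanolamine; buffer-only blank subtracted. IC50 from three independent experiments in duplicate.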

[9] = molecular target: T1, Fatty-acid amide hydrolase 1 (Mus musculus); assay: Activity of mouse liver homogenate FAAH assessed as compound hydrolysis at 10^-5 M after 90 mins by HPLC/MS analysis; type: tissue-based; method in brief: as §1

Row | SMILES | Activity [1] | Activity [2] | Activity [3] | metabolised at 1.5 h, 10 µM [5] [%] | Activity [6] | Activity [7] | IC50 ([8]; read-out: IC50) [µM] | IC50 ([8]; read-out: pIC50 (converted)) [µM] | other results
1 | C=CCCC(=O)N1C[C@@H]([C@@H](C)OCCCCc2ccccc2)C1=O | inactive | inactive | Active | > 80 | inactive | inactive | – | – | IC50 [4]: 0.008 µM and 0.00813 µM
2 | C=CCCC(=O)N1CC([C@@H](C)OCCCCc2ccccc2)C1 | – | – | – | – | – | – | 2.9 | 2.88 | –
3 | CCCCC/C=C\C/C=C\C/C=C\C/C=C\CCCC(=O)NCCO | inactive | inactive | inactive | – | Active | inactive | – | – | Activity [9]: Active
4 | C=CCCC(=O)N1C[C@@H]([C@@H](C)OC(=O)CCCc2ccccc2)C1=O | – | – | – | > 80 | – | – | – | – | pIC50 [8]: 8.27
5 | C=CCCCN1C[C@@H]([C@@H](C)OC(=O)CCCc2ccccc2)C1=O | – | – | – | – | – | – | 82.8 | 83.2 | –
